Measured values published in ChEMBL document CHEMBL3046780, “Syntheses and herbicidal activity of new triazolopyrimidine-2-sulfonamides as acetohydroxyacid synthase inhibitor” (Bioorg Med Chem, 2010).
pKi: −log10 of the molar value.

Tests used:
Rumex acetosa [1] = test: Post-emergence herbicidal activity against Rumex acetosa assessed as growth inhibition at 150 g ai/ha measured 15 days post compound treatment under green house conditions; type: functional; details: 360 h, read-out: GI
Method in brief: (§1)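 Compounds formulated as 100 g/L emulsifiable concentrate (DMF solvent, Tween-80 emulsifier), diluted with water, sprayed post-emergence on pot-grown weeds in clay soil (pH 6.5, 1.6% organic matter). Seeds sown 1-3 cm deep, grown at 15-30 °C. Dicots were treated at the 2-leaf stage and monocots at the 1-leaf stage. Untreated and DMF-treated controls were included. Injury was rated visually 15 days after treatment.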

Galium aparine [2] = test: Post-emergence herbicidal activity against Galium aparine assessed as growth inhibition at 75 g ai/ha measured 15 days post compound treatment under green house conditions; type: functional; details: 360 h, read-out: GI; method in brief: as §1
Polygonum humifusum [3] = test: Post-emergence herbicidal activity against Polygonum humifusum assessed as growth inhibition at 75 g ai/ha measured 15 days post compound treatment under green house conditions; type: functional; details: 360 h, read-out: GI; method in brief: as §1
Rumex acetosa [4] = test: Post-emergence herbicidal activity against Rumex acetosa assessed as growth inhibition at 37.5 g ai/ha measured 15 days post compound treatment under green house conditions; type: functional; details: 360 h, read-out: GI; method in brief: as §1
Cerastium arvense [5] = test: Post-emergence herbicidal activity against Cerastium arvense assessed as growth inhibition at 75 g ai/ha measured 15 days post compound treatment under green house conditions; type: functional; details: 360 h, read-out: GI; method in brief: as §1
Echinochloa crus-galli = test: Post-emergence herbicidal activity against Echinochloa crus-galli (barnyard grass) assessed as growth inhibition at 150 g ai/ha measured 15 days post compound treatment under green house conditions; type: functional; details: 360 h, read-out: GI; method in brief: as §1
Chenopodium album [6] = test: Post-emergence herbicidal activity against Chenopodium album assessed as growth inhibition at 37.5 g ai/ha measured 15 days post compound treatment under green house conditions; type: functional; details: 360 h, read-out: GI; method in brief: as §1
Brassica juncea = test: Post-emergence herbicidal activity against Brassica juncea assessed as growth inhibition at 150 g ai/ha measured 15 days post compound treatment under green house conditions; type: functional; details: 360 h, read-out: GI; method in brief: as §1
Polygonum humifusum [7] = test: Post-emergence herbicidal activity against Polygonum humifusum assessed as growth inhibition at 150 g ai/ha measured 15 days post compound treatment under green house conditions; type: functional; details: 360 h, read-out: GI; method in brief: as §1
Galium aparine [8] = test: Post-emergence herbicidal activity against Galium aparine assessed as growth inhibition at 37.5 g ai/ha measured 15 days post compound treatment under green house conditions; type: functional; details: 360 h, read-out: GI; method in brief: as §1
Eclipta prostrata [9] = test: Post-emergence herbicidal activity against Eclipta prostrata assessed as growth inhibition at 37.5 g ai/ha measured 15 days post compound treatment under green house conditions; type: functional; details: 360 h, read-out: GI; method in brief: as §1
Chenopodium album [10] = test: Post-emergence herbicidal activity against Chenopodium album assessed as growth inhibition at 75 g ai/ha measured 15 days post compound treatment under green house conditions; type: functional; details: 360 h, read-out: GI; method in brief: as §1
Amaranthus retroflexus [11] = test: Post-emergence herbicidal activity against Amaranthus retroflexus assessed as growth inhibition at 37.5 g ai/ha measured 15 days post compound treatment under green house conditions; type: functional; details: 360 h, read-out: GI; method in brief: as §1
Cerastium arvense [12] = test: Post-emergence herbicidal activity against Cerastium arvense assessed as growth inhibition at 150 g ai/ha measured 15 days post compound treatment under green house conditions; type: functional; details: 360 h, read-out: GI; method in brief: as §1
Rumex acetosa [13] = test: Post-emergence herbicidal activity against Rumex acetosa assessed as growth inhibition at 75 g ai/ha measured 15 days post compound treatment under green house conditions; type: functional; details: 360 h, read-out: GI; method in brief: as §1
Cyperus iria [14] = test: Post-emergence herbicidal activity against Cyperus iria assessed as growth inhibition at 37.5 g ai/ha measured 15 days post compound treatment under green house conditions; type: functional; details: 360 h, read-out: GI; method in brief: as §1
Amaranthus retroflexus [15] = test: Post-emergence herbicidal activity against Amaranthus retroflexus assessed as growth inhibition at 75 g ai/ha measured 15 days post compound treatment under green house conditions; type: functional; details: 360 h, read-out: GI; method in brief: as §1
Poa annua = test: Post-emergence herbicidal activity against Poa annua assessed as growth inhibition at 150 g ai/ha measured 15 days post compound treatment under green house conditions; type: functional; details: 360 h, read-out: GI; method in brief: as §1
Eclipta prostrata [16] = test: Post-emergence herbicidal activity against Eclipta prostrata assessed as growth inhibition at 150 g ai/ha measured 15 days post compound treatment under green house conditions; type: functional; details: 360 h, read-out: GI; method in brief: as §1
Cerastium arvense [17] = test: Post-emergence herbicidal activity against Cerastium arvense assessed as growth inhibition at 37.5 g ai/ha measured 15 days post compound treatment under green house conditions; type: functional; details: 360 h, read-out: GI; method in brief: as §1
Chenopodium album [18] = test: Post-emergence herbicidal activity against Chenopodium album assessed as growth inhibition at 150 g ai/ha measured 15 days post compound treatment under green house conditions; type: functional; details: 360 h, read-out: GI; method in brief: as §1
Cyperus iria [19] = test: Post-emergence herbicidal activity against Cyperus iria assessed as growth inhibition at 75 g ai/ha measured 15 days post compound treatment under green house conditions; type: functional; details: 360 h, read-out: GI; method in brief: as §1
Cyperus iria [20] = test: Post-emergence herbicidal activity against Cyperus iria assessed as growth inhibition at 150 g ai/ha measured 15 days post compound treatment under green house conditions; type: functional; details: 360 h, read-out: GI; method in brief: as §1
Digitaria sanguinalis = test: Post-emergence herbicidal activity against Digitaria sanguinalis (hairy crabgrass) assessed as growth inhibition at 150 g ai/ha measured 15 days post compound treatment under green house conditions; type: functional; details: 360 h, read-out: GI; method in brief: as §1
Polygonum humifusum [21] = test: Post-emergence herbicidal activity against Polygonum humifusum assessed as growth inhibition at 37.5 g ai/ha measured 15 days post compound treatment under green house conditions; type: functional; details: 360 h, read-out: GI; method in brief: as §1
[22] = molecular target: T1, Acetolactate synthase, chloroplastic (Arabidopsis thaliana, UniProt P17597)
T1 sequence (P17597 whole entry): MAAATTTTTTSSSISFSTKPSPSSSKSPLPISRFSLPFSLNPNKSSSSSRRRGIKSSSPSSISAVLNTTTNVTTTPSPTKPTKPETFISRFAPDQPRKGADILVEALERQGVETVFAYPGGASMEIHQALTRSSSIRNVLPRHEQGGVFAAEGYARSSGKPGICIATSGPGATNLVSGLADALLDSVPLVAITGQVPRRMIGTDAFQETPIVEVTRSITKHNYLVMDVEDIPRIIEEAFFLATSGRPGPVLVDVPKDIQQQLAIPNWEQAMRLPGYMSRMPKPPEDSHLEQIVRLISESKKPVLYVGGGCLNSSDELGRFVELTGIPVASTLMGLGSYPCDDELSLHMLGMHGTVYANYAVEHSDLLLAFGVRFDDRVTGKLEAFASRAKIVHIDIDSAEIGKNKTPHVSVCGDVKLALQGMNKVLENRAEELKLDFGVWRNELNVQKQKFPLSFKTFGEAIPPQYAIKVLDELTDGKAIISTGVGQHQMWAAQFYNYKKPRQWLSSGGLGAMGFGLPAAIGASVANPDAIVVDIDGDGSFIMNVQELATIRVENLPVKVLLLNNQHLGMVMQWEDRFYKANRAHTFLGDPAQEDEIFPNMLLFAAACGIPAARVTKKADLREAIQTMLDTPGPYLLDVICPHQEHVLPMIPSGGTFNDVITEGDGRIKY

Galium aparine [23] = test: Post-emergence herbicidal activity against Galium aparine assessed as growth inhibition at 150 g ai/ha measured 15 days post compound treatment under green house conditions; type: functional; details: 360 h, read-out: GI; method in brief: as §1
Amaranthus retroflexus [24] = test: Post-emergence herbicidal activity against Amaranthus retroflexus assessed as growth inhibition at 150 g ai/ha measured 15 days post compound treatment under green house conditions; type: functional; details: 360 h, read-out: GI; method in brief: as §1
Eclipta prostrata [25] = test: Post-emergence herbicidal activity against Eclipta prostrata assessed as growth inhibition at 75 g ai/ha measured 15 days post compound treatment under green house conditions; type: functional; details: 360 h, read-out: GI; method in brief: as §1

COC(=O)c1cccc(Cl)c1NS(=O)(=O)c1nc2nc(OC)ccn2n1
inhibition of growth at 150 g/ha (Rumex acetosa [1]): ≥ 80%
inhibition of growth at 75 g/ha (Galium aparine [2]): ≥ 90%
inhibition of growth at 75 g/ha (Polygonum humifusum [3]): 50%
inhibition of growth at 37.5 g/ha (Rumex acetosa [4]): ≥ 80%
inhibition of growth at 75 g/ha (Cerastium arvense [5]): ≥ 80%
inhibition of growth at 150 g/ha (Echinochloa crus-galli): 50%
inhibition of growth at 37.5 g/ha (Chenopodium album [6]): ≥ 80%
inhibition of growth at 150 g/ha (Brassica juncea): ≥ 90%
inhibition of growth at 150 g/ha (Polygonum humifusum [7]): 50%
inhibition of growth at 37.5 g/ha (Galium aparine [8]): ≥ 80%
inhibition of growth at 37.5 g/ha (Eclipta prostrata [9]): 50%
inhibition of growth at 75 g/ha (Chenopodium album [10]): ≥ 90%
inhibition of growth at 37.5 g/ha (Amaranthus retroflexus [11]): ≥ 80%
inhibition of growth at 150 g/ha (Cerastium arvense [12]): ≥ 90%
inhibition of growth at 75 g/ha (Rumex acetosa [13]): ≥ 80%
inhibition of growth at 37.5 g/ha (Cyperus iria [14]): 50%
inhibition of growth at 75 g/ha (Amaranthus retroflexus [15]): ≥ 80%
inhibition of growth at 150 g/ha (Poa annua): < 50%
inhibition of growth at 150 g/ha (Eclipta prostrata [16]): ≥ 90%
inhibition of growth at 37.5 g/ha (Cerastium arvense [17]): ≥ 80%
inhibition of growth at 150 g/ha (Chenopodium album [18]): ≥ 90%
inhibition of growth at 75 g/ha (Cyperus iria [19]): 50%
inhibition of growth at 150 g/ha (Cyperus iria [20]): 50%
inhibition of growth at 150 g/ha (Digitaria sanguinalis): < 50%
inhibition of growth at 37.5 g/ha (Polygonum humifusum [21]): 50%
pKi [22]: 5.79
inhibition of growth at 150 g/ha (Galium aparine [23]): ≥ 90%
inhibition of growth at 150 g/ha (Amaranthus retroflexus [24]): ≥ 80%
inhibition of growth at 75 g/ha (Eclipta prostrata [25]): ≥ 80%
